Screens from PubChem.
Biofilm kill mix: clotrimazole potentiators killing C. albicans biofilm, primary screen, 4-compound mixtures; C. albicans biofilm persisters + clotrimazole, fluorescence viability; primary screen in compound mixtures of four per well; inhibition, % at 7.6 µM; actives 0.02% (n = 120,000);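 active means inhibition above 30.3% in the primary screen of four-compound pools, then above 30% when the compound was retested; inconclusive means passed the primary limit but could not be retested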;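 further: compounds exposed to preformed 24 h biofilms for 48 h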
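Assay system: C. albicans biofilms / Medium: RPMI/MOPS medium, pH 7.0 / Schedule: biofilm formation 24 h, compound exposure 48 h, 37 °C / Measured by: Alamar Blue fluorescence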
Pf gamet viab: late stage P. falciparum gametocyte viability inhibitors, primary screen, ATP luminescence, HTS. AID 743093, 2013. P. falciparum stage V gametocytes, 24 h. actives 0.065% (n = 150,000). inhibition, % at 10.9 µM;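 active means inhibition above the mean plus 3 SD of compounds within the control limits, set per campaign, cut at about 38% in these data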
ROMK primary: ROMK potassium channel modulators, primary screen, cell-based, thallium flux, MLSMR library. Tet-inducible ROMK, thallium flux fluorescence; actives lie on both sides. B-score at 10 µM. actives 2% (n = 130,000);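 active means signal ratio slope over the read window, or its plate-corrected B-score, at least 3 SD from the plate mean, either direction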;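 further: B-score of the F/F0 ratio slope over 7 to 12 s after thallium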
Target sequence (P48048 whole entry, looked up): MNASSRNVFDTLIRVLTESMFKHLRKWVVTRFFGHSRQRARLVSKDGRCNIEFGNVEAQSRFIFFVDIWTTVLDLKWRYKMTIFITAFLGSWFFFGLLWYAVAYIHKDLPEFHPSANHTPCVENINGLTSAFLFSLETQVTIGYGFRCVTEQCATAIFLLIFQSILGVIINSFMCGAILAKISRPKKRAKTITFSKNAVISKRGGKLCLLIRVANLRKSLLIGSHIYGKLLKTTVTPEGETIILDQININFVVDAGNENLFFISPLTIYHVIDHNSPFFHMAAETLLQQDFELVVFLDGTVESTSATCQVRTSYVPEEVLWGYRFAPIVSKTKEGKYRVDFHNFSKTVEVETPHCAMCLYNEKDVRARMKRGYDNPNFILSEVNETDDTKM
ROMK hit retest: ROMK channel modulator hit retest, confirmation, cell-based, thallium flux, duplicate, resupplied hits. fluorescence ratio; active compounds read low. AID 1917, 2009. normalized thallium flux (F/F0 slope) at 10 µM. actives 54% (n = 3,000). shares compounds with ROMK primary;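 active means Flux at 10 µM at least 3 SD below or above vehicle control mean in one or both replicates; inconclusive means no clear call, values can overlap the other calls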
Hits are given with their value; 0 = inactive; ? = inconclusive; - = no result shown. Only a selection was taken, and hits are over-represented in it overall.

SMILES | Biofilm kill mix | Pf gamet viab | ROMK primary | ROMK hit retest
COc1ccc(-c2nnnn2-c2ccc(F)cc2F)cc1 | 0 | 0 | -3.3 | ?
CCCOc1nc(SCCC)nc2c1cnn2-c1ccccc1 | 0 | - | - | -
Cn1nc(C(C)(C)C)cc1NC(=O)Nc1ccc(Cl)cc1 | 0 | 0 | - | -
CCOc1ccc2nc(-c3cc(NC(C)=O)ccc3O)sc2c1 | 0 | 0 | 0 | -
COC(=O)/C(=C/c1c[nH]c2ccccc12)NC(C)=O | 0 | - | 0 | -
CCOC(=O)N1CCN(S(=O)(=O)c2ccc3c(c2)SCC(=O)N3)CC1 | - | - | -4.3 | 0.061
C[C@H](CO)N1C[C@H](C)[C@@H](CN(C)S(C)(=O)=O)Oc2c(NC(=O)c3ccncc3)cccc2C1=O | - | 0 | - | -
Cc1csc(Sc2ccc(S(=O)(=O)N3CCCC3)cn2)n1 | 0 | 0 | 0 | -
CCN(CC)CC(O)COc1ccccc1C(=O)CCc1ccccc1 (stereo not drawn) | - | - | 0 | -
O=C(O)c1cccc(NC(=O)c2ccc(S(=O)(=O)c3ccccc3)cc2)c1 | 0 | 0 | 0 | -
CC(=O)N/N=C/c1cc(C(C)(C)C)cc(/C=N/NC(C)=O)c1O | 0 | 0 | -3 | 0.055
CCSc1nccc(-c2nn(-c3ccc(C)cc3)ccc2=O)n1 | - | - | 3.1 | 0
COc1ccc(S(=O)(=O)NC(CC(=O)NCc2ccco2)c2ccco2)cc1 (stereo not drawn) | - | 0 | - | -
CCC(=O)NC(=S)Nc1ccc(NC(=O)c2ccc(Br)o2)cc1 | 0 | - | 0 | -
O=C(c1cc(=O)[nH]c2ccccc12)N1CCN(c2ccc([N+](=O)[O-])cc2)CC1 | 0 | 0 | - | -
N#CC1(c2ccc(NC(=O)c3ccccc3)cc2)CCCC1 | - | - | 2.3 | 0
COc1ccc(C=O)cc1Cn1ccnc1C | 0 | 0 | -7.2 | 0
COC(=O)C1=C(C(=O)OC)[C@@H]2Nc3ccccc3[C@@]23C[C@@H](C(=O)OC)N(C(=O)NC2CCCCC2)C3=N1 | - | 0 | - | -
CC(C)(C)NC(=S)N/N=C\c1ccc(-c2ccc([N+](=O)[O-])cc2)o1 | 0 | 0 | -3.5 | 0.048
CCN(CC)C(=O)CSC(=Nc1ccccc1F)NC#N | - | 0 | 0 | -
CCOC(=O)CSc1nc2c(sc3ccccc32)c(=O)n1CCCN1CCOCC1 | - | - | 0 | -
CCOc1ccccc1/C=C(\C#N)C(=O)Nc1cccc(C(=O)O)c1 | 0 | 0 | - | -
COc1ccccc1C/C(N)=N/OC(=O)/C=C/c1ccccc1 | 0 | 0 | 0 | -
Cc1ccsc1/C=C1\SC(N2CC(C)OC(C)C2)=NC1=O (stereo not drawn) | 0 | 0 | 0 | -
CCCCn1c(=O)[nH]c(=O)c2c1ncn2Cc1ccco1 | - | - | 0 | -
SMILES | Biofilm kill mix | Pf gamet viab | ROMK primary | ROMK hit retest
COCCNC(=O)c1c(CS(=O)(=O)c2ccccc2)noc1C(=O)NCc1ccccc1 | - | 0 | - | -
O=C(Cc1ccccc1)Nc1ncccc1Cl | - | 0 | - | -
CCOC(=O)N1CCN(S(=O)(=O)c2ccc3[nH]c(=O)oc3c2)CC1 | 0 | 0 | - | -
COc1ccc(N(C(=O)CCC(=O)Nc2cc(C)on2)C(C(=O)NC2CCCC2)c2ccco2)cc1 (stereo not drawn) | 0 | 0 | 0 | -
O=C(/C(=C/c1ccncc1)n1ccnc1)c1ccc(Cl)cc1Cl | 0 | 0 | -7.9 | 0.03
O=C1CCCC(O)=C1C(C#Cc1ccccc1)C1=C(O)CCCC1=O | - | - | -3.8 | 0.063
Cc1nnc(SCC(=O)Nc2ccc([N+](=O)[O-])cc2)n1C | - | 0 | - | -
O=c1oc2ccccc2nc1/C=C(\O)c1ccccc1 | 0 | 0 | 0 | -
CCOC(=O)COc1ccc(Br)cc1/C=C\c1[nH]c(=O)[nH]c(=O)c1[N+](=O)[O-] | 0 | 0 | 0 | -
Cn1cccc1C(C(=O)NC1CCCCC1)N(C(=O)Cc1cccs1)C1CC1 (stereo not drawn) | - | 0 | 0 | -
Cc1cccc(C(=O)N2CCC(=O)N(C(COCc3cccc(C(F)(F)F)c3)Cc3ccccc3)CC2)c1 (stereo not drawn) | 0 | - | -3.26 | 0.0585
N#Cc1cccc(N=c2ssnc2Cl)c1 | 0 | 0 | -3.9 | 0.065
C/C(CC(=O)Nc1ccc(N(C)C)cc1)=N\NC(=O)c1ccc(C(C)(C)C)cc1 | - | 0 | - | -
COCCNC(=O)c1ccc(NS(C)(=O)=O)cc1 | - | - | 0 | -
CCCCc1nc2ccc(S(=O)(=O)O)cc2[nH]1 | 0 | 0 | - | -
Cc1c(C(=O)O)cccc1-c1ccc(/C=N/Nc2ccc(Br)cc2)o1 | 0 | 0 | 1.7 | 0.1
COc1cc(C)c(S(=O)(=O)NC2CC(C)(C)NC(C)(C)C2)cc1C | - | - | 0 | -
O=C(N/N=C/c1ccc(O)cc1)c1csc2c1CCCC2 | 0 | 0 | - | -
CCOc1ccccc1CNc1nc2nc3c(c(=O)n2[nH]1)CCC3 | - | 0 | - | 0
CC1CCN(C(=O)Cn2nnc(-c3ccccc3)n2)CC1 | - | 0 | - | -
Cc1ccc(N2CCN(C(=O)c3ccccc3NC(=O)C3CC=CCC3C(=O)O)CC2)cc1 (stereo not drawn) | - | 0 | 0 | -
CCCCN(CCCC)CC(O)COc1ccccc1C(=O)Nc1ccccc1 (stereo not drawn) | 0 | 0 | -3.5 | 0.053
COc1ccc2c(=O)c3c(=O)n(-c4ccccc4)c(-c4ccc(C)cc4)nc3oc2c1 | 0 | 0 | - | -
CCNC(=O)C1CCN(S(=O)(=O)c2ccc(F)cc2)CC1 | - | - | 0 | -
CCCCC(=O)N/N=C/c1ccc(-c2ccc([N+](=O)[O-])cc2)o1 | 0 | 0 | 0 | -
SMILES | Biofilm kill mix | Pf gamet viab | ROMK primary | ROMK hit retest
CC(C)(C)NC(=O)c1nc2nc(-c3ccccc3)cc(C(F)(F)F)n2n1 | 0 | 0 | 0 | -
O=P(c1ccccc1)(c1ccccc1)C(O)c1ccncc1 (stereo not drawn) | - | - | 0 | -
Cc1ccc(/C=C2\SC(=S)N(C3CCS(=O)(=O)C3)C2=O)cc1 (stereo not drawn) | 0 | - | - | -
Cc1c(NC(=O)/C(C#N)=C/c2ccccc2)c(=O)n(-c2ccccc2)n1C | 0 | 0 | -2.93 | 0.0508
COc1cc2c(cc1NC(=S)Nc1cccc(C(F)(F)F)c1)oc1ccccc12 | - | 0 | - | -
CCOC(=O)c1ccc(Nc2ncnc3ccccc23)cc1 | 0 | 0 | 0 | -
COc1ccc2c(c1OC)C(=O)OC2Nc1nc(-c2cc3ccccc3oc2=O)cs1 (stereo not drawn) | 0 | - | - | 0.04
CCOC(=O)C1=C(O)C(=O)N(c2ccc(S(N)(=O)=O)cc2)C1c1ccc(Br)cc1 (stereo not drawn) | 0 | 0 | - | -
CCOC(=O)N1CCN(C/C(Cl)=C/c2ccccc2)CC1 | - | 0 | - | -
CCC(C)NCC(=O)Nc1ccc(-c2nc3cc(NC(=O)CNC(C)CC)ccc3o2)cc1 (stereo not drawn) | - | 0 | -2.3 | 0.061
Cc1ccc(-n2cc(CN3CCC(CO)(Cc4ccccc4)CC3)cn2)cc1 | 0 | 0 | -5.2 | 0.059
COC(=O)/C(=C/c1cn(C)c2ccccc12)[N+](=O)[O-] | - | - | - | 0.042
N#Cc1ccccc1S(=O)(=O)N1CCN(c2cnccn2)CC1 | 0 | 0 | 0 | -
O=C(/C=C/c1ccc(Cl)cc1)N(Cc1cccs1)C1CCS(=O)(=O)C1 (stereo not drawn) | 0 | 0 | - | -
Cc1cc(/C=C(\C#N)C(=O)N2CCOCC2)c(C)n1C1CCCC1 | 0 | 0 | - | -
CN(CC(=O)NCCc1ccc(S(N)(=O)=O)cc1)c1ccccc1 | 0 | - | 0 | -
CCOC(=O)c1c(CSC(=N)N)n(-c2ccccc2)c2cc(Br)c(OC(C)=O)cc12 | 0 | 0 | - | 0.058
C/C(=N\NC(=O)COc1ccc(C)cc1[N+](=O)[O-])c1cccs1 | 0 | 0 | -2.6 | 0
O=C(N/N=C\c1c(O)ccc2ccccc12)c1ccc(Cn2cccn2)o1 | 0 | 0 | 0 | -
